Assay results taken from ChEMBL document CHEMBL4602646, “Design, synthesis and discovery of andrographolide derivatives against Zika virus infection” (Eur J Med Chem, 2020).

Key:
[1] = Selectivity index, ratio of CC50 for African green monkey Vero cells to EC50 for Zika virus PRVABC-59; type: toxicity; details: read-out: Ratio CC50/EC50
In short: (§1)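 Selectivity index taken as CC₅₀ over EC₅₀. CC₅₀ comes from MTT in Vero (48 h) or SNB-19 (24 h) cells. EC₅₀ comes from the ZIKV PRVABC59 titer-reduction assay in SNB-19 cells (MOI 1, 24 h, focus-forming units on Vero).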

Zika virus = assay: Antiviral activity against Zika virus PRVABC-59 infected in human SNB19 cells assessed as reduction in viral titer incubated for 24 hrs by viral titer assay; type: functional, organism-based, SNB-19
In short: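 SNB-19 glioblastoma cells seeded 1 day ahead and pretreated 1 h with graded compound concentrations (final DMSO 0.1%). Infected with C6/36-derived PRVABC59 at MOI 1; supernatants taken 24 h post-infection. Virus titred by focus-forming unit assay on confluent Vero monolayers: 2 h inoculation, methylcellulose overlay for 48 h, PFA fixation, 4G2 antibody then HRP secondary, DAB–nickel, foci counted. Niclosamide reference included each run.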

Vero = assay: (§2) Cytotoxicity against African green monkey Vero cells assessed as reduction in cell viability incubated for 48 hrs by MTT assay; type: cell-based; details: chlorocebus sabaeus, vero, 48 h
In short: (§3)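 MTT viability readout. Cells plated at 1.0 ×10⁴ per well overnight, then exposed to compounds, with 0.1% DMSO vehicle as control: SNB-19 for 24 h, Vero for 48 h. MTT at 0.5 mg/mL final, 4 h at 37 °C; formazan dissolved in DMSO, absorbance at 570 nm. CC₅₀ from % viability versus control; each concentration repeated 3 times independently.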

SNB-19 = assay: (§4) Cytotoxicity against human SNB19 cells assessed as reduction in cell viability incubated for 24 hrs by MTT assay; type: cell-based; details: snb-19, 24 h; in short: as §3
[2] = Selectivity index, ratio of CC50 for human SNB19 cells to EC50 for Zika virus PRVABC-59; type: toxicity; details: read-out: Ratio CC50/EC50; in short: as §1
[3] = as §2; type: cell-based; details: chlorocebus sabaeus, Vero cells; in short: as §3
[4] = as §4; type: cell-based, SNB-19; details: SNB19 cells; in short: as §3
[5] = Zika virus, PRVABC-59, SNB-19, 24 h, read-out: EC50

Structure (SMILES) | selectivity ratio [1] | EC50 (Zika virus; [5]) [µM] | CC50 (Vero) [µM] | CC50 (SNB-19) [µM] | selectivity ratio [2] | EC50 (Zika virus; snb-19) | CC50 at 48 h [3] [µM] | CC50 at 24 h [4] [µM]
C=C1CC[C@@H]2[C@]3(C)COC(C)(C)O[C@@H]3CC[C@@]2(C)[C@@H]1C/C=C1/C(=O)OC[C@@H]1Oc1cccc2cccnc12 | 0.85 | 25.9 | 22 | 21.1 | 0.82 | – | – | –
C=C1CC[C@H]2[C@@](C)(CCC(=O)[C@@]2(C)COC(C)=O)[C@@H]1C/C=C1/C(=O)OC[C@@H]1Oc1cccc2cccnc12 | – | – | – | – | – | Not Active | 12.8 | 21.9
C=C1CC[C@@H]2[C@]3(C)COC(C)(C)O[C@@H]3CC[C@@]2(C)[C@@H]1C/C=C1/C(=O)OC[C@H]1Oc1cccc2ccc(C)nc12 | 3.9 | 16.6 | 65.3 | 66.5 | 4 | – | – | –
C=C1CC[C@@H]2[C@](C)(CO)[C@H](O)CC[C@@]2(C)[C@@H]1C/C=C1/C(=O)OC[C@H]1Oc1c(Cl)cc(Cl)c2cccnc12 | 7.5 | 7.8 | – | 85.2 | 10.9 | – | – | –
C=C1CC[C@@H]2[C@](C)(COC(C)=O)[C@H](O)CC[C@@]2(C)[C@@H]1C/C=C1/C(=O)OC[C@H]1Oc1c(Cl)cc(Cl)c2cccnc12 | 18.9 | 4.5 | 85 | 88.7 | 19.7 | – | – | –
C=C1CC[C@@H]2[C@]3(C)COC(C)(C)O[C@@H]3CC[C@@]2(C)[C@@H]1C/C=C1/C(=O)OC[C@@H]1Oc1c(Cl)cc(Cl)c2cccnc12 | – | – | – | – | – | Not Active | 55.9 | 39.3
C=C1CC[C@@H]2[C@]3(C)COC(C)(C)O[C@@H]3CC[C@@]2(C)[C@@H]1C/C=C1/C(=O)OC[C@@H]1Oc1cccc2ccc(C)nc12 | 6.6 | 8.5 | 55.9 | 78.4 | 9.2 | – | – | –
C=C1CC[C@@H]2[C@](C)(CO)[C@H](O)CC[C@@]2(C)[C@@H]1C/C=C1/C(=O)OC[C@H]1Oc1ccnc2ccccc12 | 2.1 | 11 | – | 60.1 | 5.5 | – | 22.8 | –
C=C1CC[C@@H]2[C@](C)(CO)[C@H](O)CC[C@@]2(C)[C@@H]1C/C=C1/C(=O)OC[C@H]1Oc1cccc2ccc(C)nc12 | – | – | – | – | – | Not Active | 61.4 | > 100
C=C1CC[C@@H]2[C@](C)(CO)[C@H](O)CC[C@@]2(C)[C@@H]1C/C=C1/C(=O)OC[C@@H]1Oc1cccc2ccc(C)nc12 | 3.9 | 25.8 | 99.8 | > 100 | > 3.9 | – | – | –
C=C1CC[C@@H]2[C@](C)(COC(C)=O)[C@H](O)CC[C@@]2(C)[C@@H]1C/C=C1/C(=O)OC[C@@H]1Oc1cccc2cccnc12 | – | – | – | – | – | Not Active | 27.5 | 49.5
C=C1CC[C@H]2[C@@](C)(CCC(=O)[C@@]2(C)COC(C)=O)[C@@H]1C/C=C1/C(=O)OC[C@H]1Oc1cccc2ccc(C)nc12 | – | – | – | – | – | Not Active | 72.4 | > 100
C=C1CC[C@@H]2[C@](C)(CO)[C@H](O)CC[C@@]2(C)[C@@H]1C/C=C1/C(=O)OC[C@@H]1Oc1cccc2cccnc12 | 16.1 | 1.3 | – | 22.7 | 17.5 | – | 20.8 | –
C=C1CC[C@@H]2[C@]3(C)COC(C)(C)O[C@@H]3CC[C@@]2(C)[C@@H]1C/C=C1/C(=O)OC[C@H]1Oc1cccnc1[N+](=O)[O-] | – | – | – | – | – | Not Active | 26.2 | 46.5
C=C1CC[C@@H]2[C@](C)(COC(C)=O)[C@H](O)CC[C@@]2(C)[C@@H]1C/C=C1/C(=O)OC[C@@H]1Oc1c(Cl)cc(Cl)c2cccnc12 | – | – | – | – | – | Not Active | 51.9 | 39.3
C=C1CC[C@@H]2[C@](C)(CO)[C@H](O)CC[C@@]2(C)[C@@H]1C/C=C1/C(=O)OC[C@@H]1Oc1c(Cl)cc(Cl)c2cccnc12 | > 7.5 | 13.3 | > 100 | > 100 | > 7.5 | – | – | –
C=C1CC[C@H]2[C@@](C)(CCC(=O)[C@@]2(C)COC(C)=O)[C@@H]1C/C=C1/C(=O)OC[C@@H]1Oc1cccc2ccc(C)nc12 | – | – | – | – | – | Not Active | 46.7 | 51.7
C=C1CC[C@H]2[C@@](C)(CCC(=O)[C@@]2(C)COC(C)=O)[C@@H]1C/C=C1/C(=O)OC[C@H]1Oc1c(Cl)cc(Cl)c2cccnc12 | – | – | – | – | – | Not Active | 64.7 | > 100
C=C1CC[C@@H]2[C@](C)(CO)[C@H](O)CC[C@@]2(C)[C@@H]1C/C=C1/C(=O)OC[C@@H]1Oc1ccnc2ccccc12 | – | – | – | – | – | Not Active | 20.7 | 61.2
C=C1CC[C@@H]2[C@](C)(COC(C)=O)[C@H](O)CC[C@@]2(C)[C@@H]1C/C=C1/C(=O)OC[C@@H]1Oc1cccc2ccc(C)nc12 | – | – | – | – | – | Not Active | 46.5 | 65.9
C=C1CC[C@@H]2[C@](C)(CO)[C@H](O)CC[C@@]2(C)[C@@H]1C/C=C1/C(=O)OC[C@H]1Oc1cccnc1[N+](=O)[O-] | 3 | 12.5 | 37.7 | 67.7 | 5.4 | – | – | –
C=C1CC[C@H]2[C@@](C)(CCC(=O)[C@@]2(C)COC(C)=O)[C@@H]1C/C=C1/C(=O)OC[C@@H]1Oc1c(Cl)cc(Cl)c2cccnc12 | 2.3 | 24.6 | 57.4 | 72 | 2.9 | – | – | –
C=C1CC[C@@H]2[C@]3(C)COC(C)(C)O[C@@H]3CC[C@@]2(C)[C@@H]1C/C=C1/C(=O)OC[C@H]1Oc1c(Cl)cc(Cl)c2cccnc12 | – | – | – | – | – | Not Active | 58.6 | 63.5
C=C1CC[C@@H]2[C@](C)(COC(C)=O)[C@H](O)CC[C@@]2(C)[C@@H]1C/C=C1/C(=O)OC[C@H]1Oc1cccc2ccc(C)nc12 | – | – | – | – | – | Not Active | 50.6 | > 100
